Data from ChEMBL document CHEMBL4715770, “Inhibition of Low Molecular Weight Protein Tyrosine Phosphatase by an Induced-Fit Mechanism” (J Med Chem, 2016).

Biological target: Low molecular weight phosphotyrosine protein phosphatase (Homo sapiens) (UniProt P24666)
Assay: Inhibition of LMW-PTP isoform A in human HepG2 cells assessed as increase in insulin-induced Akt phosphorylation pretreated for 2 hrs followed by insulin stimulation and measured after 30 mins by Western blot analysis
Type: cell-based
Conditions: dose 2-16 µM
Method in brief: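 HepG2 cells in DMEM with 10% FBS at 37 °C and 5% CO2 were grown to 60-80% confluence and serum-starved overnight. They were given vehicle or compound for 2 h, then 50 nM insulin for 30 min. Lysates were run on 10% SDS-PAGE and immunoblotted for phospho-AKT and total AKT with ECL detection. Densitometric pAKT/AKT ratios were normalized to vehicle.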

Sequence of Low molecular weight phosphotyrosine protein phosphatase (Homo sapiens) (P24666 whole entry, canonical isoform): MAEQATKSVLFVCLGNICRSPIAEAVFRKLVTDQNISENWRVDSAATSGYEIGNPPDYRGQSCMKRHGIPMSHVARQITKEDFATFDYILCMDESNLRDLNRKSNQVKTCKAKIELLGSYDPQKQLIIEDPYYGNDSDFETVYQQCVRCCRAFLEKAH

For O=C(Nc1nc2ccc([N+](=O)[O-])cc2s1)C(c1ccccc1)S(=O)(=O)O (stereo unspecified), the inhibition was “Dose-dependent effect”.
